Measured values taken from ChEMBL document CHEMBL1212859, “Novel aminopeptidase N (APN/CD13) inhibitors derived from 3-phenylalanyl-N'-substituted-2,6-piperidinedione” (Bioorg Med Chem, 2010).

Tests used:
Aminopeptidase N = molecular target: T1, Aminopeptidase N (Sus scrofa, UniProt P15145); assay: Inhibition of pig kidney microsome aminopeptidase N after 30 mins by UV-vis spectrophotometric analysis
T1 sequence (P15145 whole entry): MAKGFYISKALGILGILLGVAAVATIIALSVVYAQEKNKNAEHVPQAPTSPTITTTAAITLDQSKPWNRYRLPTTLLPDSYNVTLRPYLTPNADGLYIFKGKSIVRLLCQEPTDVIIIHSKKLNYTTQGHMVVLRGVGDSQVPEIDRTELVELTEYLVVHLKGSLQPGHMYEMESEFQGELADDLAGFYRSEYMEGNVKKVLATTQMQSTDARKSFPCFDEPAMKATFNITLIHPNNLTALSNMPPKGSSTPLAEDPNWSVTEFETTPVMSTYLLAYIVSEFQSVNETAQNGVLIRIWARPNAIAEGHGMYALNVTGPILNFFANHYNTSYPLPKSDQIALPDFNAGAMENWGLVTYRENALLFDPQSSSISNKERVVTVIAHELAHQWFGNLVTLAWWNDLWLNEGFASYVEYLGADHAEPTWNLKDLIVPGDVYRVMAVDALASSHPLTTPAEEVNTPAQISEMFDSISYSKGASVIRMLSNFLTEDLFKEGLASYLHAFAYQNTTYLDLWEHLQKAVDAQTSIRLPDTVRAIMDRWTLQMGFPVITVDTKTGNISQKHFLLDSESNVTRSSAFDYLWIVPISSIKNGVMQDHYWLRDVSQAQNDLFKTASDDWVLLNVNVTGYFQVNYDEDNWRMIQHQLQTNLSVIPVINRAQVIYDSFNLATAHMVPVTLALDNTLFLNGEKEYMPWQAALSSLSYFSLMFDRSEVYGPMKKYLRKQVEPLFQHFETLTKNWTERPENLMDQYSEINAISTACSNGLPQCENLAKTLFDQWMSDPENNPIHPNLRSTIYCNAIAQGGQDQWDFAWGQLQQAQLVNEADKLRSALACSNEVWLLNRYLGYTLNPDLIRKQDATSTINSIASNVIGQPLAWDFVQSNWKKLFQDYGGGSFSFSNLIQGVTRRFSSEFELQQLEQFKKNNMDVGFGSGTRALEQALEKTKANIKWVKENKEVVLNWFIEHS
Procedure, shortened: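 Enzyme was porcine kidney microsomal aminopeptidase at 4 mg/ml final, with L-Leu-p-nitroanilide as substrate. Inhibitor solutions were made in assay buffer adjusted to pH 7.5. Inhibitors were preincubated with enzyme for 30 min at room temperature.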

[1] = molecular target: 72 kDa type IV collagenase (Homo sapiens, UniProt P08253); assay: Inhibition of MMP2 after 30 mins
72 kDa type IV collagenase, sequence (P08253 whole entry): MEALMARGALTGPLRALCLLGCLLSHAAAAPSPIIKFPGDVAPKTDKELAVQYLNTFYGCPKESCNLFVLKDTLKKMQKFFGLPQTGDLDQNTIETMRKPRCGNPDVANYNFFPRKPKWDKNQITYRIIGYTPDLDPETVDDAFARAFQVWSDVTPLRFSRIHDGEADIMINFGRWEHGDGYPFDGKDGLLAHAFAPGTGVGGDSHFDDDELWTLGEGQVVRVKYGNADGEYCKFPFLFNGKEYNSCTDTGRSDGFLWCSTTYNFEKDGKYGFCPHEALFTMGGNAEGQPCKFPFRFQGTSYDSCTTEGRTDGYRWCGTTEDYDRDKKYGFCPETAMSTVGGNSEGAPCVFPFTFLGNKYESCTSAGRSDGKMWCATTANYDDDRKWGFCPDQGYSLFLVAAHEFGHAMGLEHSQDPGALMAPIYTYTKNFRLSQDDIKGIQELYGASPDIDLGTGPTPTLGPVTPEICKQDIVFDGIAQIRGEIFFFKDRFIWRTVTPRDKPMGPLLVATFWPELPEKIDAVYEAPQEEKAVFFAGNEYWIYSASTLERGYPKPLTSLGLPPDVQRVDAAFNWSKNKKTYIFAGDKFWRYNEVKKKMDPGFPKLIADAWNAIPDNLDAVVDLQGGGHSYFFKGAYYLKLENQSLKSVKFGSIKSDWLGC
Procedure, shortened: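 Gelatinase A (MMP-2), synthesized substrate and inhibitor were dissolved together in 50 mmol/L sodium borate, pH 8.5, and incubated for 30 min at 37 °C. TNBS was used in the assay.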

MDA-MB-231 = assay: Cytotoxicity against human MDA-MB-231 cells after 72 hrs by MTT assay; format: functional, cell-based; conditions: MDA-MB-231, 72 h
Procedure, shortened: (§1)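 Cells grown in RPMI1640 with 10% FBS at 37 °C under humidified 5% CO2. HL-60 cells have high APN expression and MDA-MB-231 cells have low expression. Plated at 10,000 cells/well and allowed 4 h in complete medium. Exposed for 72 h to five concentrations from 2000 down to […]. Proliferation read by MTT. Mean of three independent experiments.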

HL-60 = assay: Cytotoxicity against human HL60 cells expressing aminopeptidase N after 72 hrs by MTT assay; format: functional, cell-based; conditions: HL-60, 72 h; procedure, shortened: as §1

Row | Structure (SMILES) | IC50 (Aminopeptidase N) [µM] | IC50 [1] [µM] | IC50 (MDA-MB-231) [µM] | IC50 (HL-60) [µM]
1 | N[C@@H](Cc1ccccc1)C(=O)N[C@H]1CCC(=O)N(CC(=O)NCC(=O)OCc2ccccc2)C1=O | 13.4 | 454 | – | –
2 | CC(C)[C@H](NC(=O)CN1C(=O)CC[C@H](NC(=O)[C@@H](N)Cc2ccccc2)C1=O)C(=O)O | 13.3 | > 1000 | – | –
3 | C[C@H](NC(=O)CN1C(=O)CC[C@H](NC(=O)[C@@H](N)Cc2ccccc2)C1=O)C(=O)OCc1ccccc1 | 91.6 | 129 | – | –
4 | N[C@@H](Cc1ccccc1)C(=O)N[C@H]1CCC(=O)N(CC(=O)N[C@@H](CCC(=O)OCc2ccccc2)C(=O)OCc2ccccc2)C1=O | 91.4 | 272 | – | –
5 | CC(C)C[C@H](NC(=O)CN1C(=O)CC[C@H](NC(=O)[C@@H](N)Cc2ccccc2)C1=O)C(=O)OCc1ccccc1 | 30.2 | 121 | – | –
6 | CC(C)C[C@H](NC(=O)CN1C(=O)CC[C@H](NC(=O)[C@@H](N)Cc2ccccc2)C1=O)C(=O)O | 8.42 | > 1000 | 14400 | 5210
7 | N[C@@H](Cc1ccccc1)C(=O)N[C@H]1CCC(=O)N(CC(=O)Nc2ccc(F)c(Cl)c2)C1=O | 170 | 131 | – | –
8 | CC(C)C[C@H](NC(=O)[C@@H](O)[C@H](N)Cc1ccccc1)C(=O)O [UBENIMEX] | – | 157 | 8590 | 1130
9 | C[C@H](NC(=O)CN1C(=O)CC[C@H](NC(=O)[C@@H](N)Cc2ccccc2)C1=O)C(=O)O | 110 | 155 | – | –
10 | NC(Cc1ccccc1)C(=O)N[C@H]1CCC(=O)N(CC(=O)N[C@@H](CCC(=O)O)C(=O)O)C1=O (single isomer, unassigned) | 12.6 | > 1000 | – | –
11 | N[C@@H](Cc1ccccc1)C(=O)N[C@H]1CCC(=O)N(CC(=O)Nc2ccc(F)cc2)C1=O | 252 | 122 | – | –
12 | N[C@@H](Cc1ccccc1)C(=O)N[C@H]1CCC(=O)N(CC(=O)N[C@@H](Cc2ccccc2)C(=O)O)C1=O | 66.4 | 316 | – | –
13 | COc1ccc(NC(=O)CN2C(=O)CC[C@H](NC(=O)[C@@H](N)Cc3ccccc3)C2=O)cc1 | 178 | > 1000 | – | –
14 | N[C@@H](Cc1ccccc1)C(=O)N[C@H]1CCC(=O)N(CC(=O)NCC(=O)O)C1=O | 38.7 | 107 | – | –
15 | NC(Cc1ccccc1)C(=O)N[C@H]1CCC(=O)N(CC(=O)NCCC(=O)OCc2ccccc2)C1=O (single isomer, unassigned) | 49.7 | 127 | – | –
16 | NC(Cc1ccccc1)C(=O)N[C@H]1CCC(=O)N(CC(=O)NCC(=O)NO)C1=O (single isomer, unassigned) | 304 | 141 | – | –

Stronger by IC50 [1], values ahead:

Row | IC50 (Aminopeptidase N) [µM] | IC50 [1] [µM] | Structure (SMILES) | IC50 (MDA-MB-231) [µM] | IC50 (HL-60) [µM]
17 | 6.48 | 12 | N[C@@H](Cc1ccccc1)C(=O)N[C@H]1CCC(=O)N(CC(=O)N[C@@H](Cc2ccccc2)C(=O)OCc2ccccc2)C1=O | 10200 | 2540
18 | 245 | 62.7 | N[C@@H](Cc1ccccc1)C(=O)N[C@H]1CCC(=O)N(CC(=O)Nc2ccccc2F)C1=O | – | –
19 | 30.1 | 18.5 | CC(C)[C@H](NC(=O)CN1C(=O)CC[C@H](NC(=O)[C@@H](N)Cc2ccccc2)C1=O)C(=O)OCc1ccccc1 | – | –
20 | 12.8 | 22.7 | NC(Cc1ccccc1)C(=O)N[C@H]1CCC(=O)N(CC(=O)NCCC(=O)O)C1=O (single isomer, unassigned) | – | –
21 | 74 | 71.6 | N[C@@H](Cc1ccccc1)C(=O)N[C@H]1CCC(=O)N(CC(=O)Nc2ccc(Br)cc2)C1=O | – | –
22 | 6.92 | 60.4 | N[C@@H](Cc1ccccc1)C(=O)N[C@H]1CCC(=O)N(CC(=O)Nc2cccc(Cl)c2)C1=O | 9480 | 2220
23 | 53.4 | 46.9 | N[C@@H](Cc1ccccc1)C(=O)N[C@H]1CCC(=O)N(CC(=O)Nc2ccc(F)c(F)c2)C1=O | – | –
24 | 5 | 8.27 | Cc1ccc(NC(=O)CN2C(=O)CC[C@H](NC(=O)[C@@H](N)Cc3ccccc3)C2=O)c(C)c1 | 8590 | 1970
